From ChEMBL document CHEMBL1130112, “H3-receptor antagonists: synthesis and structure-activity relationships of para- and meta-substituted 4(5)-phenyl-2-[[2-[4(5)-imidazolyl]ethyl]thio]imidazoles” (J Med Chem, 1997) come the findings set out here.

The pKa is the pH at which an ionisable group is half protonated. Usually Ki stands for the dissociation constant of the complex between target and ligand, obtained from inhibition or displacement. Read a low Ki as higher affinity. What is called logP is the decadic logarithm of the partition coefficient of the neutral form, usually between octanol and water.

Series [1] addresses Histamine H3 receptor (Cavia porcellus, UniProt Q9JI35). Briefly: Histamine H3-antagonist potency on electrically stimulated guinea pig ileum. The format is functional, tissue-based. The following applies: read-out: pA2 (converted). The method, boiled down:
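Guinea pig (350–550 g) terminal ileum under 1 g load in Krebs Henseleit, 37 °C, O₂ 95%:CO₂ 5%, equilibrated ≥60 min; transmural stimulation (0.1 Hz, 1 ms, submax voltage). Compounds up to 10⁻⁶ M, 30 min, then cumulative (R)-α-methylhistamine (10⁻⁹–10⁻⁶ M) inhibiting twitch, recorded isometrically. pA₂ by Schild regression; mean ± SEM of 10–12 observations.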

A short description of series [2]: dissociation constant corresponding to the 4(5)-alkylimidazole. The format is ADME. The following applies: read-out: pKa,1. The method, boiled down: (§1)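 pH-metric titration at 25.0 ± 0.1 °C with 0.15 M KCl, samples 0.5–4 mM; for poorly water-soluble compounds, values from 15–60 wt % methanol/water with Yasuda–Shedlovsky extrapolation; refined by nonlinear least squares.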

Series [3] addresses Histamine H3 receptor (Rattus norvegicus, UniProt Q9QYN8). Briefly: Inhibition of [3H]NAMHA binding to rat brain membrane histamine H3-receptor.
Series [4] is described as follows: dissociation constant corresponding to the 4(5)-phenyl-2-thiomidazole. The format is ADME. The following applies: read-out: pKa,2. The method, boiled down:
as §1

Series [5] is described as follows: LogP of the free base (neutral species). Particulars: octanol/water. The series is classed as physicochemical. The method, boiled down: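 pH-metric method: octanol/water titrations with Bjerrum plots, 0.15 M KCl ionic strength, 25.0 ± 0.1 °C, samples 0.5–4 mM; constants refined by nonlinear least squares.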
Series [6] addresses Histamine H3 receptor (Cavia porcellus) (UniProt Q9JI35). The experiment in a line: Compound was tested for H3-antagonist potency on electrically stimulated guinea pig ileum; Unsurmountable antagonism at concentration > 10^-7 M. The format is functional, tissue-based.

Molecules are shown by their SMILES. Calls of active or inactive are those of the source. The rule behind the calls is not given here.

Chain of Histamine H3 receptor (Rattus norvegicus, UniProt Q9QYN8) (Q9QYN8 whole entry): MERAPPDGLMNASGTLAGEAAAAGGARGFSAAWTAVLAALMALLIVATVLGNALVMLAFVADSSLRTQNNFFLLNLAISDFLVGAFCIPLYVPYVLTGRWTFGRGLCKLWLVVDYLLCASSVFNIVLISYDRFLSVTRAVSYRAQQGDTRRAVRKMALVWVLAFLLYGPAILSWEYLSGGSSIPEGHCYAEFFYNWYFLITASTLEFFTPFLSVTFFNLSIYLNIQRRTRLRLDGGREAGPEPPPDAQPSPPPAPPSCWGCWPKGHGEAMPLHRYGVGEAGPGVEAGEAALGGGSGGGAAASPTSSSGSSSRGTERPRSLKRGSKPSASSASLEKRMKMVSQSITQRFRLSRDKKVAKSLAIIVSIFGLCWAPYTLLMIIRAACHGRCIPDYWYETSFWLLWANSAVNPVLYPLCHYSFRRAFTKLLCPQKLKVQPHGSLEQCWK
Chain of Histamine H3 receptor (Cavia porcellus, UniProt Q9JI35) (Q9JI35 whole entry): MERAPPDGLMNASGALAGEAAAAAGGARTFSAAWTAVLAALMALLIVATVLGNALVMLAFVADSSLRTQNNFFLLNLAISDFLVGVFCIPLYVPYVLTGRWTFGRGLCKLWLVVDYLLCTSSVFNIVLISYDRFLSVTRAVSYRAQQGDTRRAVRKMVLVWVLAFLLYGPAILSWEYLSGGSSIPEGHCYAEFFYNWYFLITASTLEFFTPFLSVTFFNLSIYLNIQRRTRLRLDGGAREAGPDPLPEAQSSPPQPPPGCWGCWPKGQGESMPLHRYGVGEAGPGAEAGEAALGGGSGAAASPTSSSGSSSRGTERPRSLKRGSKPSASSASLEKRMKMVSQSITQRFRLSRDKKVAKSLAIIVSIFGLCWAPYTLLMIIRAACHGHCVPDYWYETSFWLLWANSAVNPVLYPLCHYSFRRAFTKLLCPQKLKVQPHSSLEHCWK
Chain of Histamine H3 receptor (Cavia porcellus) (Q9JI35 whole entry): as above

For the molecule `c1ccc(-c2cnc(SCCc3c[nH]cn3)[nH]2)cc1`, the Kb in series [1] was 6.46 nM. Further, the pKa amounted to 4.28 in series [2] and 7.07 in series [4]. Further, the affinity in series [3], expressed as Ki, was 14.1 nM. Also, the lipophilicity (logP) in series [5] came to 2.62.
Regarding `O=S(=O)(Oc1ccc(-c2cnc(SCCc3c[nH]cn3)[nH]2)cc1)c1ccccc1`, the Kb in series [1] was 50.1 nM. The pKa in series [2] worked out at 3.84; in series [4], 6.93. The same molecule gave an inhibition constant (Ki) in series [3] of 2.95 nM. In series [5], this molecule gave a logP of 3.72.
Regarding `O=[N+]([O-])c1cccc(-c2c[nH]c(SCCc3c[nH]cn3)n2)c1`, in series [1], the Kb was 3.47 nM. Also, the pKa in series [2] was 3.21; in series [4], 6.89. The molecule further had a Ki in series [3] of 30.9 nM. The molecule also registered a logP in series [5] of 2.43.
With `CCCOc1cccc(-c2c[nH]c(SCCc3c[nH]cn3)n2)c1`, the figures for the pKa in series [2] and in series [4] were 4.04 and 7.04, respectively. In series [6], the pA2 entry was “inactive”. In series [3], this molecule gave a Ki of 9.33 nM. The lipophilicity (logP) in series [5] is 3.7.
The matching figures for `CCCc1ccc(-c2c[nH]c(SCCc3c[nH]cn3)n2)cc1`: 4.34, 7.03, “inactive”, 39.8 nM and 4.09.
For `O=[N+]([O-])c1ccc(-c2cnc(SCCc3c[nH]cn3)[nH]2)cc1`, the Kb in series [1] was 16.2 nM. Also, the values for the pKa in series [2] and in series [4] were 3.13 and 6.94, respectively. Moreover, the affinity in series [3], expressed as Ki, was 52.5 nM. The molecule further yielded a lipophilicity (logP) in series [5] of 2.75.
`NC(=O)c1cccc(-c2cnc(SCCc3c[nH]cn3)[nH]2)c1`: the Kb in series [1] was 145 nM. The pKa was determined as 4.01 in series [2] and 7.05 in series [4]. Also, in series [3], the Ki is 16.2 nM. In series [5], this molecule had a lipophilicity (logP) of 1.61.
Regarding `NC(=O)c1ccc(-c2c[nH]c(SCCc3c[nH]cn3)n2)cc1`, the Kb in series [1] was 117 nM. The pKa in series [2] stood at 3.63; in series [4], 7.07. Also, in series [3], the affinity, expressed as Ki, was 28.2 nM. In addition, in series [5], the lipophilicity (logP) came out at 1.4.
The matching figures for `Clc1ccc(-c2c[nH]c(SCCc3c[nH]cn3)n2)cc1`: 1.35 nM, 4.12, 7.1, 35.5 nM and 3.66.
The matching figures for `Brc1cccc(-c2cnc(SCCc3c[nH]cn3)[nH]2)c1`: 7.76 nM, 3.9, 7.08, 14.1 nM and 3.76.
Consider `CCCCOc1ccc(-c2cnc(SCCc3c[nH]cn3)[nH]2)cc1`, for which the Kb in series [1] is 148 nM. Moreover, the results for the pKa in series [2] and in series [4] were 4.3 and 7.06, respectively. The molecule further came in with a logP in series [5] of 4.11.
Turning to `CN(C)c1ccc(-c2c[nH]c(SCCc3c[nH]cn3)n2)cc1`, in series [1], the Kb was 52.5 nM. The inhibition constant (Ki) in series [3] is 29.5 nM.
